Assay results as given in ChEMBL document CHEMBL1671618, “Functional cloning and characterization of the multidrug efflux pumps NorM from Neisseria gonorrhoeae and YdhE from Escherichia coli” (Antimicrob Agents Chemother, 2008).

Experiments:
[1] = system: Escherichia coli; assay: Antimicrobial activity against AcrAB-deficient Escherichia coli AG100AX harboring pBADomeganorM plasmid containing Neisseria gonorrhoeae multidrug efflux pump NorM after 18 to 24 hrs by two fold dilution method; assay type: functional
[2] = system: Escherichia coli; assay: Antimicrobial activity against AcrAB-deficient Escherichia coli AG100AX harboring pBAD plasmid after 18 to 24 hrs by two fold dilution method; assay type: functional
Procedure, shortened: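 Twofold agar dilution on LB agar containing the antimicrobial, inoculum 10⁴ CFU/spot. Growth was scored after 18–24 h at 37°C, and each MIC determination was repeated at least four times.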

[3] = system: Escherichia coli; assay: Antimicrobial activity against AcrAB-deficient Escherichia coli AG100AX harboring pBADomegaydhE plasmid containing Escherichia coli multidrug efflux pump YdhE after 18 to 24 hrs by two fold dilution method; assay type: functional
[4] = Binding affinity to Neisseria gonorrhoeae FA19 multidrug efflux protein NorM expressed in Escherichia coli AG100AX in presence of 0.02% DDM surfactant by fluorescence polarization assay
[5] = target: T1, Multidrug resistance protein MdtK (Escherichia coli (strain K12), UniProt P37340); assay: Binding affinity to Escherichia coli K-12 multidrug efflux protein YdhE […] in presence of 0.02% DDM surfactant by fluorescence polarization assay
T1 sequence (P37340 whole entry): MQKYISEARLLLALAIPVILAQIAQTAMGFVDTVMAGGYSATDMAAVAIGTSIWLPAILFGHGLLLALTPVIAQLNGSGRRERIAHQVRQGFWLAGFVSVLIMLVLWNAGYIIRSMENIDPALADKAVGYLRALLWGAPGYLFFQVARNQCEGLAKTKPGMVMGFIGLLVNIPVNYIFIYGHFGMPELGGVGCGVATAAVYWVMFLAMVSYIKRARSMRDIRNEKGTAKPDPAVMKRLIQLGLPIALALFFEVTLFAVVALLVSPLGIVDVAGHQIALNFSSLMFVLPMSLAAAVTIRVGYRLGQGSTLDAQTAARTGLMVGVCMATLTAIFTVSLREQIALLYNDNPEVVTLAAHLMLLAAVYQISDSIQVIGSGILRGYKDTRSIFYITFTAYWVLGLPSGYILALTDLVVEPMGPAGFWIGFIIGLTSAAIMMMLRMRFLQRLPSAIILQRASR

[6] = Binding affinity to Neisseria gonorrhoeae FA19 multidrug efflux protein NorM […] using Scatchard plot in presence of 0.02% DDM surfactant by fluorescence polarization assay
[7] = target: T1, Multidrug resistance protein MdtK; assay: Binding affinity to purified detergent-solubilized Escherichia coli K-12 multidrug efflux protein YdhE by equilibrium dialysis method
Procedure, shortened: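 YdhE carried a C-terminal His6 tag and was overproduced in E. coli TOP10 by L-arabinose induction. It was solubilized in 1% DDM, then purified by Ni2+-affinity and G-200 sizing in 20 mM HEPES-NaOH pH 7.5 with 0.02% DDM. Purity was >90% by SDS-PAGE. Rhodamine 6G binding was measured by equilibrium dialysis to give the KD and the binding stoichiometry.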

[8] = Binding affinity to Neisseria gonorrhoeae FA19 multidrug efflux protein NorM expressed in Escherichia coli AG100AX at pH 8.5 by fluorescence polarization assay
Procedure, shortened: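 Rhodamine 6G (1 μM) binding to purified DDM-solubilized His6-NorM, measured by steady-state fluorescence polarization across pH 5.8 to 8.5. Excitation 527 nm, emission 550 nm, 25°C, 5-min equilibration per titration point. KD fitted at each pH.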

[9] = target: T2, Multidrug efflux pump subunit AcrB (Escherichia coli (strain K12), UniProt P31224); assay: Binding affinity to Escherichia coli K-12 multidrug efflux protein AcrB at pH 8.4 by equilibrium dialysis method
T2 sequence (P31224 whole entry): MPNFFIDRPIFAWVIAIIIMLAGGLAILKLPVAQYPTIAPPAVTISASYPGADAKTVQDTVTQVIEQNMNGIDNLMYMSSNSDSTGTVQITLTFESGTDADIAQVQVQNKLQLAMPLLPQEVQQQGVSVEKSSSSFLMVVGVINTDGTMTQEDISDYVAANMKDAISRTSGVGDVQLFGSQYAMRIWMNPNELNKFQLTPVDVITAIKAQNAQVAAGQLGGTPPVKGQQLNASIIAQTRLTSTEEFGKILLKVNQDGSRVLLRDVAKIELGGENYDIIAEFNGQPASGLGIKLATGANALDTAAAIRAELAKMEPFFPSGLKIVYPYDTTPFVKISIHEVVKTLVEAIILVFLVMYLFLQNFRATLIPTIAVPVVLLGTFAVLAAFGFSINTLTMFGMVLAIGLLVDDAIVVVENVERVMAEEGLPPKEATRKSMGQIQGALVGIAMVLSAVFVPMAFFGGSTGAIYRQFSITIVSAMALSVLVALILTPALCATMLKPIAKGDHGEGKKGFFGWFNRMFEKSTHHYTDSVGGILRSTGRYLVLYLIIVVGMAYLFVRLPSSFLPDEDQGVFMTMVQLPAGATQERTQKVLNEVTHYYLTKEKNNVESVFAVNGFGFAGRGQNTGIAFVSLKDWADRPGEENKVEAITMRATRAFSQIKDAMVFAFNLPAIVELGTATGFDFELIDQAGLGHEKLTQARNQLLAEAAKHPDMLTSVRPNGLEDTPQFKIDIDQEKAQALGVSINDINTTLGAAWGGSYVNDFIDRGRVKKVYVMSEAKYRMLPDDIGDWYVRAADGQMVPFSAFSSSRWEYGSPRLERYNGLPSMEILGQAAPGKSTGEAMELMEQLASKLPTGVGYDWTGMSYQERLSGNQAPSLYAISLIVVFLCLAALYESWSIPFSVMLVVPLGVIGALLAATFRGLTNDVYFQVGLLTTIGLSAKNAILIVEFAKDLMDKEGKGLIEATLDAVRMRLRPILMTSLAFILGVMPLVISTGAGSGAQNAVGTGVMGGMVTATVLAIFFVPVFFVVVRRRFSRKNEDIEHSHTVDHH

[10] = Binding affinity to Neisseria gonorrhoeae FA19 multidrug efflux protein NorM expressed in Escherichia coli AG100AX in presence of => 100 mM NaCl by fluorescence polarization assay
Procedure, shortened: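 NaCl at 100 to 400 mM added to rhodamine 6G (1 μM) binding mixtures with purified His6-NorM in 20 mM HEPES-NaOH pH 7.5, 0.02% DDM.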

CC/N=c1\cc2oc3cc(NCC)c(C)cc3c(-c3ccccc3C(=O)OCC)c-2cc1C.Cl [RHODAMINE 6G HYDROCHLORIDE] gave an MIC [1] of 12.5 µg/mL, an MIC [2] of 3.12 µg/mL and an MIC [3] of 12.5 µg/mL. The Kd [4] was 3.4 µM, the Kd [5] was 3 µM and the Kd [6] was 3.6 µM. The Kd [7] was 3 µM, the Kd [8] was 2.6 µM and the Kd [9] was 10.3 µM. It also gave a Kd [10] of 2.5 µM.
